# In ChEMBL document CHEMBL2384915, “Design, synthesis and biological evaluation of novel 3,4,5-trisubstituted aminothiophenes as inhibitors of p53-MDM2 interaction. Part 2” (Bioorg Med Chem, 2013):
# System: A549
# Assay: Selectivity ratio of IC50 for human p53 deficient PC3 cells to IC50 for human A549 cells expressing wild type p53
# Type: functional
# Conditions: not given; call rule not given here
row,Structure (SMILES),Ratio IC50
1,Nc1sc(-c2ccc(Br)cc2)c(-c2ccc(Cl)cc2)c1C(=O)N1CCOCC1,>5
2,Nc1sc(-c2ccc(Br)cc2)c(-c2ccc(Cl)cc2)c1C(=O)N1CCCC1,>5
3,CCOC(=O)c1c(N)[nH]c(-c2ccc(Cl)cc2)c1-c1ccc(Cl)cc1,>5
4,Nc1sc(-c2ccc(F)cc2)c(-c2ccc(Cl)cc2)c1C(=O)NC1CC1,>5

# System: PC-3
# Assay: Cytotoxicity against human p53 deficient PC3 cells after 72 hrs by SRB assay
# Type: functional, cell-based
# Conditions: PC-3, 72 h
# Procedure, shortened: (§1)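 Seeded cells cultured overnight, then exposed to serial compound concentrations for 72 h. Fixed with 10% (w/v) TCA at 4 °C for 1 h, stained 30 min with 0.4% SRB in 1% acetic acid, washed with 1% acetic acid, and bound dye extracted with unbuffered Tris base. Absorbance read at 515 nm; inhibition computed versus untreated controls. IC50 derived by Logit method, mean of at least two independent tests.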
row,Structure (SMILES),IC50 [µM]
1,Nc1sc(-c2ccc(Br)cc2)c(-c2ccc(Cl)cc2)c1C(=O)NC1CC1,37.3
2,Nc1sc(-c2ccc(Cl)cc2)c(-c2ccc(Cl)cc2)c1C(=O)NC1CCCCC1,7.3
3,COc1ccc(C2=N[C@@H](c3ccc(Cl)cc3)[C@@H](c3ccc(Cl)cc3)N2C(=O)N2CCNC(=O)C2)c(OC(C)C)c1 [NUTLIN-3],20
4,Clc1ccc(-c2sc3ncnc(N4CCCCC4)c3c2-c2ccc(Cl)cc2)cc1,> 50
5,Clc1ccc(-c2sc3ncnc(NC4CC4)c3c2-c2ccc(Cl)cc2)cc1,> 50
6,Nc1sc(-c2ccc(F)cc2)c(-c2ccc(Cl)cc2)c1C(=O)N1CCCC1,20.4
7,Nc1sc(-c2ccc(Cl)cc2)c(-c2ccc(Cl)cc2)c1C(=S)NC1CCCC1,29
8,Clc1ccc(-c2sc3ncnc(NC4CCCCC4)c3c2-c2ccc(Cl)cc2)cc1,> 50
9,Nc1sc(-c2ccc(F)cc2)c(-c2ccc(Cl)cc2)c1C(=O)NCc1ccccc1,25.8
10,Nc1sc(-c2ccccc2)c(-c2ccc(Cl)cc2)c1C(=O)NCc1ccccc1,22.8
11,Nc1sc(-c2ccc(Cl)cc2)c(-c2ccc(Cl)cc2)c1C(=O)NC1CC1,3.68
12,Nc1sc(-c2ccc(Br)cc2)c(-c2ccc(Cl)cc2)c1C(=O)N1CCOCC1,> 50
13,Nc1sc(-c2ccc(Br)cc2)c(-c2ccc(Cl)cc2)c1C(=O)N1CCCC1,37.5
14,CC(C)(C)NC(=S)c1c(N)sc(-c2ccc(Cl)cc2)c1-c1ccc(Cl)cc1,34
15,O=C1CC(c2ccco2)c2c(sc(-c3ccc(Cl)cc3)c2-c2ccc(Cl)cc2)N1 (stereo unspecified),> 50
16,Nc1sc(-c2ccccc2)c(-c2ccc(Cl)cc2)c1C(=O)N1CCOCC1,29.3
17,Nc1sc(-c2ccc([N+](=O)[O-])cc2)c(-c2ccc(Cl)cc2)c1C(=O)N1CCCC1,42.6

row,Structure (SMILES),IC50 [µM]
1,O=C1CC(c2ccccc2)c2c(sc(-c3ccc(Cl)cc3)c2-c2ccc(Cl)cc2)N1 (stereo unspecified),> 50
2,COC(=O)c1c(N)sc(-c2ccc(Cl)cc2)c1-c1ccc(Cl)cc1,2.78
3,CCOC(=O)c1c(N)[nH]c(-c2ccc(Cl)cc2)c1-c1ccc(Cl)cc1,16.1
4,Nc1sc(-c2ccc(Br)cc2)c(-c2ccc(Cl)cc2)c1C(=O)NCc1ccccc1,> 50
5,Nc1sc(-c2ccc(F)cc2)c(-c2ccc(Cl)cc2)c1C(=O)NC1CC1,27.9
6,Nc1sc(-c2ccccc2)c(-c2ccc(Cl)cc2)c1C(=O)N1CCCC1,22.2
7,O=C1CC(c2cccs2)c2c(sc(-c3ccc(Cl)cc3)c2-c2ccc(Cl)cc2)N1 (stereo unspecified),> 50
8,Nc1[nH]c(-c2ccc(Cl)cc2)c(-c2ccc(Cl)cc2)c1C(=O)NC1CC1,19.3
9,Nc1sc(-c2ccc(Cl)cc2)c(-c2ccc(Cl)cc2)c1C(=S)NC1CCCCC1,27.7
10,Nc1sc(-c2ccc(Cl)cc2)c(-c2ccc(Cl)cc2)c1C(=S)NC1CC1,22.1
11,Nc1sc(-c2ccccc2)c(-c2ccc(Cl)cc2)c1C(=O)NC1CC1,17.1
12,Nc1sc(-c2ccc(F)cc2)c(-c2ccc(Cl)cc2)c1C(=O)N1CCOCC1,25.1
13,Nc1sc(-c2ccc([N+](=O)[O-])cc2)c(-c2ccc(Cl)cc2)c1C(=O)NC1CCCCC1,25.9
14,Nc1sc(-c2ccc([N+](=O)[O-])cc2)c(-c2ccc(Cl)cc2)c1C(=O)N1CCOCC1,> 50
15,Nc1sc(-c2ccc(Cl)cc2)c(-c2ccc(Cl)cc2)c1C(=O)N1CCCC1,6.22
16,Nc1sc(-c2ccc(Br)cc2)c(-c2ccc(Cl)cc2)c1C(=O)NC1CCCCC1,28.4
17,Clc1ccc(-c2sc3ncnc(N4CCOCC4)c3c2-c2ccc(Cl)cc2)cc1,> 50

# System: A549
# Assay: Cytotoxicity against human A549 cells expressing wild type p53 after 72 hrs by SRB assay
# Type: functional, cell-based
# Conditions: A549, 72 h
# Procedure, shortened: as §1
row,Structure (SMILES),IC50 [µM]
1,Nc1sc(-c2ccc(Br)cc2)c(-c2ccc(Cl)cc2)c1C(=O)NC1CC1,> 50
2,Nc1sc(-c2ccc(Cl)cc2)c(-c2ccc(Cl)cc2)c1C(=O)NC1CCCCC1,2.41
3,COc1ccc(C2=N[C@@H](c3ccc(Cl)cc3)[C@@H](c3ccc(Cl)cc3)N2C(=O)N2CCNC(=O)C2)c(OC(C)C)c1 [NUTLIN-3],4.62
4,Clc1ccc(-c2sc3ncnc(N4CCCCC4)c3c2-c2ccc(Cl)cc2)cc1,> 50
5,Clc1ccc(-c2sc3ncnc(NC4CC4)c3c2-c2ccc(Cl)cc2)cc1,42.8
6,Nc1sc(-c2ccc(F)cc2)c(-c2ccc(Cl)cc2)c1C(=O)N1CCCC1,18.8
7,Nc1sc(-c2ccc(Cl)cc2)c(-c2ccc(Cl)cc2)c1C(=S)NC1CCCC1,22.1
8,Clc1ccc(-c2sc3ncnc(NC4CCCCC4)c3c2-c2ccc(Cl)cc2)cc1,> 50
9,Nc1sc(-c2ccc(F)cc2)c(-c2ccc(Cl)cc2)c1C(=O)NCc1ccccc1,9.95
10,Nc1sc(-c2ccccc2)c(-c2ccc(Cl)cc2)c1C(=O)NCc1ccccc1,8.51
11,Nc1sc(-c2ccc(Cl)cc2)c(-c2ccc(Cl)cc2)c1C(=O)NC1CC1,1.95
12,Nc1sc(-c2ccc(Br)cc2)c(-c2ccc(Cl)cc2)c1C(=O)N1CCOCC1,7.49
13,Nc1sc(-c2ccc(Br)cc2)c(-c2ccc(Cl)cc2)c1C(=O)N1CCCC1,7.46
14,CC(C)(C)NC(=S)c1c(N)sc(-c2ccc(Cl)cc2)c1-c1ccc(Cl)cc1,> 50
15,O=C1CC(c2ccco2)c2c(sc(-c3ccc(Cl)cc3)c2-c2ccc(Cl)cc2)N1 (stereo unspecified),25.4
16,Nc1sc(-c2ccccc2)c(-c2ccc(Cl)cc2)c1C(=O)N1CCOCC1,14.2
17,Nc1sc(-c2ccc([N+](=O)[O-])cc2)c(-c2ccc(Cl)cc2)c1C(=O)N1CCCC1,10.7

row,Structure (SMILES),IC50 [µM]
1,O=C1CC(c2ccccc2)c2c(sc(-c3ccc(Cl)cc3)c2-c2ccc(Cl)cc2)N1 (stereo unspecified),17.2
2,COC(=O)c1c(N)sc(-c2ccc(Cl)cc2)c1-c1ccc(Cl)cc1,5.04
3,CCOC(=O)c1c(N)[nH]c(-c2ccc(Cl)cc2)c1-c1ccc(Cl)cc1,2.53
4,Nc1sc(-c2ccc(Br)cc2)c(-c2ccc(Cl)cc2)c1C(=O)NCc1ccccc1,18.7
5,Nc1sc(-c2ccc(F)cc2)c(-c2ccc(Cl)cc2)c1C(=O)NC1CC1,3
6,Nc1sc(-c2ccccc2)c(-c2ccc(Cl)cc2)c1C(=O)N1CCCC1,5.8
7,O=C1CC(c2cccs2)c2c(sc(-c3ccc(Cl)cc3)c2-c2ccc(Cl)cc2)N1 (stereo unspecified),20.2
8,Nc1[nH]c(-c2ccc(Cl)cc2)c(-c2ccc(Cl)cc2)c1C(=O)NC1CC1,4.62
9,Nc1sc(-c2ccc(Cl)cc2)c(-c2ccc(Cl)cc2)c1C(=S)NC1CCCCC1,7.41
10,Nc1sc(-c2ccc(Cl)cc2)c(-c2ccc(Cl)cc2)c1C(=S)NC1CC1,8.28
11,Nc1sc(-c2ccccc2)c(-c2ccc(Cl)cc2)c1C(=O)NC1CC1,4.3
12,Nc1sc(-c2ccc(F)cc2)c(-c2ccc(Cl)cc2)c1C(=O)N1CCOCC1,12.7
13,Nc1sc(-c2ccc([N+](=O)[O-])cc2)c(-c2ccc(Cl)cc2)c1C(=O)NC1CCCCC1,15
14,Nc1sc(-c2ccc([N+](=O)[O-])cc2)c(-c2ccc(Cl)cc2)c1C(=O)N1CCOCC1,16.7
15,Nc1sc(-c2ccc(Cl)cc2)c(-c2ccc(Cl)cc2)c1C(=O)N1CCCC1,0.89
16,Nc1sc(-c2ccc(Br)cc2)c(-c2ccc(Cl)cc2)c1C(=O)NC1CCCCC1,9.59
17,Clc1ccc(-c2sc3ncnc(N4CCOCC4)c3c2-c2ccc(Cl)cc2)cc1,> 50

# Biological target: Tumour suppressor p53/oncoprotein Mdm2 (Homo sapiens, UniProt P04637+Q00987)
# Assay: (§2) Inhibition of p53/MDM2 (1 to 118) (unknown origin) interaction after 1 hr by fluorescence polarization assay
# Type: protein assay
# Conditions: not given
# Sequence of Tumour suppressor p53/oncoprotein Mdm2 (Homo sapiens, UniProt P04637+Q00987) (P04637 whole entry): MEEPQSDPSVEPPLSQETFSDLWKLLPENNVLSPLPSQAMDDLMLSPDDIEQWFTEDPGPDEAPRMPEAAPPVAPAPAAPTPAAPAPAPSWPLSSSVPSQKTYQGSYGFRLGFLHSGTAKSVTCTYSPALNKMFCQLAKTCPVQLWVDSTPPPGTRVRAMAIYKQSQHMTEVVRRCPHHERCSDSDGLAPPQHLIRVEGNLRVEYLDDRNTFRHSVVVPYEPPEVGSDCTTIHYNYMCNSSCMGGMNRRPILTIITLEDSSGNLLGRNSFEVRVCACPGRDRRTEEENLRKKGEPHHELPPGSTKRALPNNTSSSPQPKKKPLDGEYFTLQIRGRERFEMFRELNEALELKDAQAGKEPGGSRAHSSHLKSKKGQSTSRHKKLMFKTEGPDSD
# Sequence of Tumour suppressor p53/oncoprotein Mdm2 (Homo sapiens, UniProt P04637+Q00987) (Q00987 whole entry): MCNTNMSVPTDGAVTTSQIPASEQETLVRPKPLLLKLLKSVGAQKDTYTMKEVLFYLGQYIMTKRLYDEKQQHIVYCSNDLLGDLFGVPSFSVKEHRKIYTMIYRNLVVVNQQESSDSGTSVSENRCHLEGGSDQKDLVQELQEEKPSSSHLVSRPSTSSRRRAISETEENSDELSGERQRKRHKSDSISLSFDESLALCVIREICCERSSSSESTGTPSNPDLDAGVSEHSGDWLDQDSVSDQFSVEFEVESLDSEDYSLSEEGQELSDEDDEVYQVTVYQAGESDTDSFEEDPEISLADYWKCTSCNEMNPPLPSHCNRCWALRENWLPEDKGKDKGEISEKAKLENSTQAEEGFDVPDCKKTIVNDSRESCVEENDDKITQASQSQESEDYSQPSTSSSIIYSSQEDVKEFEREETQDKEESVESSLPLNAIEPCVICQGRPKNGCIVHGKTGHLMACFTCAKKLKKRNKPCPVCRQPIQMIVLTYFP
row,Structure (SMILES),Ki
1,Nc1sc(-c2ccc([N+](=O)[O-])cc2)c(-c2ccc(Cl)cc2)c1C(=O)N1CCCC1,Not Active
2,Nc1sc(-c2ccc([N+](=O)[O-])cc2)c(-c2ccc(Cl)cc2)c1C(=O)NC1CC1,Not Active
3,Nc1sc(-c2ccc([N+](=O)[O-])cc2)c(-c2ccc(Cl)cc2)c1C(=O)N1CCCCC1,Not Active
4,Nc1sc(-c2ccc([N+](=O)[O-])cc2)c(-c2ccc(Cl)cc2)c1C(=O)NC1CCCCC1,Not Active
5,Nc1sc(-c2ccc([N+](=O)[O-])cc2)c(-c2ccc(Cl)cc2)c1C(=O)N1CCOCC1,Not Active

# Biological target: Tumour suppressor p53/oncoprotein Mdm2 (Homo sapiens, UniProt Q00987)
# Assay: as §2
# Type: protein assay
# Conditions: not given
# Sequence of Tumour suppressor p53/oncoprotein Mdm2 (Homo sapiens, UniProt Q00987) (P04637 whole entry): as the sequence (P04637 whole entry) above
# Sequence of Tumour suppressor p53/oncoprotein Mdm2 (Homo sapiens, UniProt Q00987) (Q00987 whole entry): as the sequence (Q00987 whole entry) above
row,Structure (SMILES),Ki [µM]
1,Nc1sc(-c2ccc(Br)cc2)c(-c2ccc(Cl)cc2)c1C(=O)NC1CC1,2.18
2,Nc1sc(-c2ccc(F)cc2)c(-c2ccc(Cl)cc2)c1C(=O)N1CCCC1,1.22
3,Nc1sc(-c2ccc(Cl)cc2)c(-c2ccc(Cl)cc2)c1C(=S)NC1CCCC1,0.17
4,Nc1sc(-c2ccc(F)cc2)c(-c2ccc(Cl)cc2)c1C(=O)NCc1ccccc1,0.6
5,Nc1sc(-c2ccccc2)c(-c2ccc(Cl)cc2)c1C(=O)NCc1ccccc1,1.14
6,Nc1sc(-c2ccc(Br)cc2)c(-c2ccc(Cl)cc2)c1C(=O)N1CCOCC1,1.48
7,Nc1sc(-c2ccc(Br)cc2)c(-c2ccc(Cl)cc2)c1C(=O)N1CCCC1,0.75
8,CC(C)(C)NC(=S)c1c(N)sc(-c2ccc(Cl)cc2)c1-c1ccc(Cl)cc1,0.58
9,Nc1sc(-c2ccccc2)c(-c2ccc(Cl)cc2)c1C(=O)N1CCOCC1,0.28
10,CCOC(=O)c1c(N)[nH]c(-c2ccc(Cl)cc2)c1-c1ccc(Cl)cc1,1.24
11,Nc1sc(-c2ccc(Br)cc2)c(-c2ccc(Cl)cc2)c1C(=O)NCc1ccccc1,0.76
12,Nc1sc(-c2ccc(F)cc2)c(-c2ccc(Cl)cc2)c1C(=O)NC1CC1,0.34
13,Nc1sc(-c2ccccc2)c(-c2ccc(Cl)cc2)c1C(=O)N1CCCC1,1.96
14,Nc1[nH]c(-c2ccc(Cl)cc2)c(-c2ccc(Cl)cc2)c1C(=O)NC1CC1,0.53
15,Nc1sc(-c2ccc(Cl)cc2)c(-c2ccc(Cl)cc2)c1C(=S)NC1CCCCC1,0.32
16,Nc1sc(-c2ccc(Cl)cc2)c(-c2ccc(Cl)cc2)c1C(=S)NC1CC1,0.086
17,Nc1sc(-c2ccccc2)c(-c2ccc(Cl)cc2)c1C(=O)NC1CC1,0.63
18,Nc1sc(-c2ccc(F)cc2)c(-c2ccc(Cl)cc2)c1C(=O)N1CCOCC1,0.22
19,Nc1sc(-c2ccc(Br)cc2)c(-c2ccc(Cl)cc2)c1C(=O)NC1CCCCC1,1.06
